Assay results reported in ChEMBL document CHEMBL3877322, “Design, synthesis, molecular modeling and anti-hyperglycemic evaluation of novel quinoxaline derivatives as potential PPARγ and SUR agonists” (Bioorg Med Chem, 2017).
pEC50, pIC50: −log10 of the molar value.

What was measured:
[1] = Agonist activity at SUR in Wistar rat islets of pancreas assessed as induction of glucose-stimulated insulin secretion preincubated for 1 hr followed by glucose addition measured after 30 mins by sandwich ELISA
Summary of the method: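 Islets from fed male-unspecified Wistar rats (200-250 g), pilocarpine-pretreated i.p., isolated by collagenase, then cultured overnight at 16 mmol/l glucose in CMRL-1066 with L-glutamine, gentamycin and 10% FCS at 37°C. Exposed 1 h to compound in DMSO (5, 10, 15, 20 uM), washed in Ringer HEPES, then 30 min at 37°C with 16.7 mmol/l glucose. Insulin measured by rat insulin sandwich ELISA (A450); EC50 reported.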

[2] = test system: Rattus norvegicus; experiment: Antihyperglycemic activity in Swiss albino rat model of streptozotocin-induced hyperglycemia assessed as reduction in blood glucose level at 0.36 mg/kg, po measured after 3 hrs by glucometer relative to control; type: functional; design: scale not given: the % may be the effect or the level left
Summary of the method: (§1)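 Adult male Swiss albino rats (200-300 g) acclimatized 24 h, then given streptozotocin 60.00 mg/kg i.p. in 0.90% sodium citrate buffer pH 4.50. Those with glucose >250.00 mg/dl at 72 h were used, six per group. Single oral dose; diabetic controls received 1% gum acacia vehicle. Tail blood glucose read by glucometer at 0 and 3 h; % reduction calculated.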

[3] = test system: Rattus norvegicus; experiment: Antihyperglycemic activity in Swiss albino rat model of streptozotocin-induced hyperglycemia assessed as reduction in blood glucose level at 20 mg/kg, po measured after 3 hrs by glucometer relative to control; type: functional; design: scale not given: the % may be the effect or the level left; summary of the method: as §1
[4] = target: T1, Peroxisome proliferator-activated receptor gamma (Homo sapiens, UniProt P37231); experiment: Displacement of fluormone-PPARgamma Green from recombinant human N-terminal GST-tagged PPARgamma-LBD by fluorescence polarization assay
T1 sequence (P37231 whole entry): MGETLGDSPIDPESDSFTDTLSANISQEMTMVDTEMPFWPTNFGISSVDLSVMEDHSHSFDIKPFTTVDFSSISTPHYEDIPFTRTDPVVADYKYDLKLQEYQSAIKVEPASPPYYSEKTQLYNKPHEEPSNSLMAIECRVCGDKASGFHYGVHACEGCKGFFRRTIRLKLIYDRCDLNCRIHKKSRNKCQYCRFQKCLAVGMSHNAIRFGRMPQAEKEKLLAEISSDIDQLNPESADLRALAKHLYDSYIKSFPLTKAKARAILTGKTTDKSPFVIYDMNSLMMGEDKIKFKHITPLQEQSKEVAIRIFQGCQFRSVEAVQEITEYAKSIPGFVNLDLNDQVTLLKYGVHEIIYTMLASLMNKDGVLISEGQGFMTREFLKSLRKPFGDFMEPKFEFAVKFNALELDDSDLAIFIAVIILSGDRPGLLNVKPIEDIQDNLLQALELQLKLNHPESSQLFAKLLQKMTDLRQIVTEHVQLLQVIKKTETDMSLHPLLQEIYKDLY

| SMILES | pEC50 [1] | Activity [2] | Activity [3] | pIC50 [4] |
| --- | --- | --- | --- | --- |
| CCC1=C(C)CN(C(=O)NCCc2ccc(S(=O)(=O)NC(=O)NC3CCC(C)CC3)cc2)C1=O (stereo unspecified) | 5.40 to 6.14 | 26.53% | – | – |
| Cc1nc2ccccc2n(CC(=O)Nc2ccc(S(=O)(=O)NC(=O)Nc3ccccc3)cc2)c1=O | – | – | 25.15% | – |
| O=C(CN1CC(=O)Nc2ccccc21)Nc1ccc(S(=O)(=O)NC(=S)NC2CCCCC2)cc1 | – | – | 13.08% | – |
| Cc1nc2ccccc2n(CC(=O)Nc2ccc(S(=O)(=O)NC(=O)NC3CCCCC3)cc2)c1=O | 6.04 | – | 50.58% | 6.32 |
| O=C(CN1CC(=O)Nc2ccccc21)Nc1ccc(S(=O)(=O)NC(=S)Nc2ccccc2)cc1 | – | – | 2.88% | – |
| O=C1CN(C(=O)CNc2ccc(S(=O)(=O)NC(=O)Nc3ccccc3)cc2)c2ccccc2N1 | – | – | 22.01% | – |
| Cc1nc2ccccc2n(CC(=O)Nc2ccc(S(=O)(=O)NC(=S)NC3CCCCC3)cc2)c1=O | 5.57 | – | 33.23% | 6.46 |
| CCCCNC(=O)NS(=O)(=O)c1ccc(NCC(=O)N2CC(=O)Nc3ccccc32)cc1 | 5.71 | – | 40.55% | 5.88 |
| CCCCNC(=S)NS(=O)(=O)c1ccc(NC(=O)Cn2c(=O)c(C)nc3ccccc32)cc1 | 5.55 | – | 43.84% | 6.43 |
| O=C(CN1CC(=O)Nc2ccccc21)Nc1ccc(S(=O)(=O)NC(=O)NC2CCCCC2)cc1 | 5.81 | – | 39.81% | 5.94 |
| O=C(CN1CC(=O)Nc2ccccc21)Nc1ccc(S(=O)(=O)NC(=O)Nc2ccccc2)cc1 | – | – | 21.89% | – |
| CCCCNC(=O)NS(=O)(=O)c1ccc(NC(=O)Cn2c(=O)c(C)nc3ccccc32)cc1 | 6.01 | – | 40.55% | 6.31 |
| CCCCNC(=S)NS(=O)(=O)c1ccc(NC(=O)CN2CC(=O)Nc3ccccc32)cc1 | – | – | 30.75% | – |
| O=C1CN(C(=O)CNc2ccc(S(=O)(=O)NC(=O)NC3CCCCC3)cc2)c2ccccc2N1 | 5.72 | – | 49.62% | 5.94 |
| Cc1nc2ccccc2n(CC(=O)Nc2ccc(S(=O)(=O)NC(=S)Nc3ccccc3)cc2)c1=O | – | – | 20.54% | – |
| CCCCNC(=O)NS(=O)(=O)c1ccc(NC(=O)CN2CC(=O)Nc3ccccc32)cc1 | 5.77 | – | 45.1% | 5.89 |
| Cc1ccc(NC(=S)NS(=O)(=O)c2ccc(CCNS(=O)(=O)c3ccccc3)cc2)cc1 | 4.00 | – | – | – |
| COc1ccc(NC(=S)NS(=O)(=O)c2ccc(CCNS(=O)(=O)c3ccccc3)cc2)cc1 | 3.00 | – | – | – |
| O=S(=O)(NCCc1ccc(S(=O)(=O)NC(=S)Nc2ccc(Cl)cc2)cc1)c1ccc(Cl)cc1 | 4.48 | – | – | – |
| COc1ccc(NC(=S)NS(=O)(=O)c2ccc(CCNS(=O)(=O)c3ccc(Cl)cc3)cc2)cc1 | 4.48 | – | – | – |
| O=C(NC1CCCCC1)NS(=O)(=O)c1ccc(CCNS(=O)(=O)c2ccccc2)cc1 | 4.90 | – | – | – |
| CC1CCC(NC(=O)NS(=O)(=O)c2ccc(CCNS(=O)(=O)c3ccc(Cl)cc3)cc2)CC1 (stereo unspecified) | 5.69 | – | – | – |
| CC1CCC(NC(=O)NS(=O)(=O)c2ccc(CCNS(=O)(=O)c3ccc(Br)cc3)cc2)CC1 (stereo unspecified) | 5.80 | – | – | – |
| CC1CCC(NC(=O)NS(=O)(=O)c2ccc(CCNS(=O)(=O)c3ccccc3)cc2)CC1 (stereo unspecified) | 5.47 | – | – | – |
| O=C(NC1CCCCC1)NS(=O)(=O)c1ccc(CCNS(=O)(=O)c2ccc(Cl)cc2)cc1 | 5.51 | – | – | – |
| O=C(NC1CCCCC1)NS(=O)(=O)c1ccc(CCNS(=O)(=O)c2ccc(Br)cc2)cc1 | 5.62 | – | – | – |
| CC(=O)Nc1ccc(S(=O)(=O)NCCc2ccc(S(=O)(=O)NC(=O)NC3CCC(C)CC3)cc2)cc1C (stereo unspecified) | 5.15 | – | – | – |
| CC(=O)Nc1ccc(S(=O)(=O)NCCc2ccc(S(=O)(=O)NC(=O)NC3CCC(C)CC3)cc2)cc1 (stereo unspecified) | 4.70 | – | – | – |
| O=S(=O)(NCCc1ccc(S(=O)(=O)NC(=S)Nc2ccc(Cl)cc2)cc1)c1ccccc1 | 4.48 | – | – | – |
